Test results reported in ChEMBL document CHEMBL1921775, “Phenolic glycosides from sugar maple (Acer saccharum) bark” (J Nat Prod, 2011).
Converted amounts (≈) assume the structure as drawn.

Experiments:
HCT-116 = test: Cytotoxicity against human HCT116 cells after 72 hrs by MTS assay; assay type: functional, cell-based; details: HCT-116, 72 h
How it was run: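 HCT-116 carcinoma cells in McCoy's 5A with 10% FBS, 1% nonessential amino acids, 2% HEPES and antibiotics, passages 26–35, 37 °C, 5% CO2. Samples were DMSO-solubilized by sonication and diluted in medium, final DMSO ≤0.5%. Cells were exposed for 72 h to six-point 4-fold dilutions. MTS plus phenazine methosulfate ran 3 h, with absorbance at 490 nm versus control wells. IC50 given as mean ± SD, three experiments.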

Caco-2 = test: Cytotoxicity against human Caco2 cells after 72 hrs by MTS assay; assay type: functional, cell-based; details: Caco-2, 72 h
How it was run: (§1)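 Colon cells (Caco-2 adenocarcinoma, nontumorigenic CCD-18Co) in EMEM with 10% FBS, 1% nonessential amino acids, 1% L-glutamine and antibiotics, passages 26–35, 37 °C, 5% CO2. Samples were dissolved in DMSO by sonication and diluted in medium, with final DMSO ≤0.5%. Six-point 4-fold dilution series ran for 72 h. MTS/PMS was read at OD490 after 3 h. IC50 reported as mean ± SD of three experiments.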

[1] = Cytotoxicity against human CCD-18Co cells after 72 hrs by MTS assay; assay type: cell-based; how it was run: as §1

Compound | IC50 (HCT-116) | IC50 (Caco-2) | IC50 [1]
COc1cc([C@H]2OC[C@H]3[C@@H]2CO[C@@H]3c2cc(OC)c(O[C@@H]3O[C@H](CO)[C@@H](O)[C@H](O)[C@H]3O)c(OC)c2)cc(OC)c1O | < 5 µg/mL | < 5 µg/mL | < 5 µg/mL
COc1cc(CO)cc(OC)c1O[C@@H]1O[C@H](CO)[C@@H](O)[C@H](O)[C@H]1O | < 5 µg/mL | < 5 µg/mL | < 5 µg/mL
COc1cc([C@@H]2Oc3c(OC)cc(CCCO)cc3[C@H]2CO)ccc1O[C@@H]1O[C@@H](C)[C@H](O)[C@@H](O)[C@H]1O | < 5 µg/mL | < 5 µg/mL | < 5 µg/mL
COc1cc(CO)ccc1O[C@@H]1O[C@H](CO[C@@H]2OC[C@](O)(CO)[C@H]2O)[C@@H](O)[C@H](O)[C@H]1O | < 5 µg/mL | < 5 µg/mL | < 5 µg/mL
COc1cc(O[C@@H]2O[C@H](CO[C@@H]3OC[C@](O)(CO)[C@H]3O)[C@@H](O)[C@H](O)[C@H]2O)cc(OC)c1OC | < 5 µg/mL | < 5 µg/mL | < 5 µg/mL
COc1cc(O[C@@H]2O[C@H](CO)[C@@H](O)[C@H](O)[C@H]2O)cc(OC)c1OC | < 5 µg/mL | < 5 µg/mL | < 5 µg/mL
COc1cc([C@@H]2c3cc4c(cc3[C@@H](O[C@@H]3O[C@@H]5CO[C@@H](C)O[C@H]5[C@H](O)[C@H]3O)[C@H]3COC(=O)[C@H]23)OCO4)cc(OC)c1O [ETOPOSIDE] | 9.9 µg/mL (≈ 16.8 µM) | 9.4 µg/mL (≈ 16 µM) | 43.6 µg/mL (≈ 74.1 µM)
COc1cc(C(=O)OC[C@H]2O[C@@H](Oc3ccc([C@@H]4Oc5c(OC)cc(CCCO)cc5[C@H]4CO)cc3OC)[C@H](O)[C@@H](O)[C@@H]2O)ccc1O [SACCHARUMOSIDE A] | < 5 µg/mL | < 5 µg/mL | < 5 µg/mL
COc1cc(C(=O)OC[C@H]2O[C@@H](Oc3ccc(CO)cc3OC)[C@H](O)[C@@H](O)[C@@H]2O)ccc1O [SACCHARUMOSIDE B] | < 5 µg/mL | < 5 µg/mL | < 5 µg/mL
COC(=O)c1cc(O[C@@H]2O[C@H](CO[C@@H]3OC[C@](O)(CO)[C@H]3O)[C@@H](O)[C@H](O)[C@H]2O)ccc1O [SACCHARUMOSIDE C] | < 5 µg/mL | < 5 µg/mL | < 5 µg/mL
COC(=O)c1cc(O[C@@H]2O[C@H](CO)[C@@H](O)[C@H](O)[C@H]2O[C@@H]2OC[C@](O)(CO)[C@H]2O)ccc1O [SACCHARUMOSIDE D] | < 5 µg/mL | < 5 µg/mL | < 5 µg/mL
COc1cc2ccc(=O)oc2cc1O[C@@H]1O[C@H](CO)[C@@H](O)[C@H](O)[C@H]1O [SCOPOLIN] | < 5 µg/mL | < 5 µg/mL | < 5 µg/mL
COc1cc(CO)ccc1O[C@@H]1O[C@H](CO)[C@@H](O)[C@H](O)[C@H]1O [VANILLOLOSIDE] | < 5 µg/mL | < 5 µg/mL | < 5 µg/mL
